Reference: ChEMBL document CHEMBL1126613, “Centrally acting serotonergic agents. Synthesis and structure-activity relationships of C-1- or C-3-substituted derivatives of 8-hydroxy-2-(di-n-propylamino)tetralin” (J Med Chem, 1993)
“And” between values parts separate entries of the source, which are not always exact repeats. Equal entries are not always repeated.

What was measured:
Mus musculus [1] = assay: Behavioral time in mouse isolation-induced aggression assay 32 umol/kg administered peritoneally; format: functional; settings: in the assay text read “administered orally” for “administered peritoneally”
Method in brief: (§1)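 Male CF-1 mice. Residents were isolated singly for at least 1 month; group-housed intruders were kept 4-6/cage. Mice weighed 28-30 g at first test. Residents got drug ip or orally in 0.25% methylcellulose or 0.1% citric acid 30 min before an untreated intruder was introduced. Latency to fighting was recorded, capped at 600 s. Dosing was blind, 6/group (vehicle n = 12), Wilcoxon rank sum.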

Mus musculus [2] = assay: Behavioral time in mouse face to face assay at 32 umol/kg administered; format: functional
Method in brief: (§2)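 Male CF-1 mice (Charles River, 19-29 g), 8 pairs per dose, dosed sc, ip or orally in 0.25% methylcellulose or 0.1% citric acid; 30 min absorption housed with familiar partner. Pairs from different home cages placed in small litter-floored cage; face-to-face interaction duration scored visually for 3 min. Wilcoxon rank sum (two-tailed) vs daily control, p < 0.05.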

Mus musculus [3] = assay: Behavioral time in mouse face to face assay at 3.2 umol/kg administered; format: functional; method in brief: as §2
Mus musculus [4] = assay: Behavioral time in mouse isolation-induced aggression assay 0 umol/kg administered peritoneally; format: functional; settings: in the assay text read “administered orally” for “administered peritoneally”; method in brief: as §1
Mus musculus [5] = assay: Behavioral time in mouse face to face assay at 0 umol/kg administered; format: functional; method in brief: as §2
Mus musculus [6] = assay: Behavioral time in mouse face to face assay at 0.3 umol/kg administered; format: functional; method in brief: as §2
Mus musculus [7] = assay: Behavioral time in mouse isolation-induced aggression assay at 10 umol/kg administered perorally (*P<0.05); format: functional; method in brief: as §1
Mus musculus [8] = assay: Behavioral time in mouse isolation-induced aggression assay at 0 umol/kg administered perorally (*P<0.05); format: functional; method in brief: as §1
Mus musculus [9] = assay: Behavioral time in mouse face to face assay at 33 umol/kg administered perorally (*P<0.05); format: functional; method in brief: as §2
Mus musculus [10] = assay: Tested in vivo for the effective dose administered orally in mouse hypothermia assay; format: functional; settings: po
Method in brief: (§3)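 Charles River CF-1 mice (18-22 g, 4 per dose), housed individually 20 min before testing. Rectal temperature taken before dosing and 20 min after (sc 0.1 mL; oral 0.2 mL by gavage needle). A drop of ≥2 °F counted as positive. Doses started at 30 mg/kg and fell by half-log until 0/4 responded.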

Mus musculus [11] = assay: Behavioral time in mouse isolation-induced aggression assay at 10 umol/kg administered intraperitoneally (*P<0.05); format: functional; method in brief: as §1
Mus musculus [12] = assay: (§4) Behavioral time in mouse isolation-induced aggression assay at 0 umol/kg administered intraperitoneally; format: functional
Method in brief: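 Isolated male CF-1 resident mice, housed singly ≥1 month and weighing 28-30 g at testing, were dosed ip or orally in 0.25% methylcellulose or 0.1% citric acid. Dosing was blind, 6 per group (n=12 vehicle). After 30 min an untreated group-housed intruder was introduced. Latency to fighting was recorded, capped at 600 s. Residents rested ≥3 days before reuse. Wilcoxon rank sum.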

Mus musculus [13] = assay: Behavioral time in mouse face to face assay at 3.3 umol/kg administered perorally (*P<0.05); format: functional; method in brief: as §2
Mus musculus [14] = assay: Tested in vivo for the maximum temperature decrease in mouse hypothermia assay.; format: functional
Method in brief: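 CF-1 mice (18-22 g, 4 per dose), dosed sc or orally. Rectal temperature measured before dosing and 20 min after. The mean maximum temperature drop (°F) at 20 min after any dose is recorded as an efficacy index.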

Mus musculus [15] = assay: Behavioral time in mouse face to face assay at 0.3 umol/kg administered perorally (*P<0.05); format: functional; method in brief: as §2
Mus musculus [16] = assay: In vivo effective dose administered subcutaneously in mouse hypothermia assay.; format: functional; settings: sc; method in brief: as §3
Mus musculus [17] = assay: Behavioral time in mouse face to face assay at 0.03 umol/kg administered perorally; format: functional; method in brief: as §2
Mus musculus [18] = assay: Behavioral time in mouse face to face assay at 0 umol/kg administered perorally; format: functional; method in brief: as §2
Mus musculus [19] = assay: Behavioral time in mouse isolation-induced aggression assay at 33 umol/kg administered perorally (*P<0.05); format: functional; method in brief: as §1
Felis catus [20] = organism: Felis catus; assay: Maximum decrease observed; format: functional; set-up: unit not given here
Felis catus [21] = assay: Maximum decrease on arterial blood pressure at 1 mg/kg; format: functional
Method in brief: (§5)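 Adult cats (2.5-4.0 kg) anesthetized with ketamine 11 mg/kg im, then chloralose 80 mg/kg iv. Femoral artery cannulated for blood pressure, femoral vein for drug. Ventilated, paralyzed with gallamine 4 mg/kg iv, rectal temperature held at 37-38 °C. Cumulative iv doses given at 20-min intervals. Maximum decrease reported following a 1 mg/kg iv dose.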

Felis catus [22] = organism: Felis catus; assay: Dose at which the SND has been reduced to 50% of the pretreatment value; format: functional
Method in brief: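 Adult cats (2.5-4.0 kg), ketamine 11 mg/kg im then chloralose 80 mg/kg iv, ventilated, gallamine-paralyzed, rectal temperature 37-38 °C. Sympathetic nerve discharge quantified by cumulative integration. Cumulative iv doses were given at 20-min intervals. Value is the dose reducing discharge to 50% of pretreatment.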

Rattus norvegicus [23] = assay: Effect on the synthesis rate of 5 HTP accumulation at the dose of 3.5 umol/kg in the rat ventral limbic brain region; format: functional, Limbic system
Method in brief: (§6)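 Male Sprague-Dawley rats dosed sc with drug or vehicle at time zero. NSD 1015 (100 mg/kg ip) given 15 min later to block aromatic decarboxylase. Brain DOPA and 5-HTP measured by electrochemical detection with peak integration. Expressed as percent change from NSD 1015 plus saline controls. Control and test groups N = 6 each, compared by unpaired t test.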

Felis catus [24] = assay: Dose on arterial blood pressure (BP) in anesthetized cat; format: functional; method in brief: as §5
Mus musculus [25] = assay: Behavioral time in mouse face to face assay at 0 umol/kg administered subcutaneously; format: functional; method in brief: as §2
Mus musculus [26] = assay: Behavioral time in mouse face to face assay at 36 umol/kg administered subcutaneously; format: functional; method in brief: as §2
Rattus norvegicus [27] = assay: Effect on the synthesis rate of dopamine (DOPA) accumulation at the dose of 3.5 uM/kg in the rat ventral limbic brain region; format: functional, Limbic system; method in brief: as §6
Mus musculus [28] = assay: Behavioral time in mouse face to face assay at 3.5 umol/kg administered subcutaneously; format: functional; method in brief: as §2
Mus musculus [29] = assay: Behavioral time in mouse face to face assay at 0.4 umol/kg administered subcutaneously; format: functional; method in brief: as §2
Mus musculus [30] = assay: Behavioral time in mouse isolation-induced aggression assay at 3.5 umol/kg administered intraperitoneally (*P<0.05); format: functional; method in brief: as §1
Mus musculus [31] = assay: Behavioral time in mouse face to face assay at 3.5 umol/kg administered perorally; format: functional; method in brief: as §2
Mus musculus [32] = assay: Behavioral time in mouse face to face assay at 35 umol/kg administered perorally; format: functional; method in brief: as §2
Mus musculus [33] = assay: Behavioral time in mouse isolation-induced aggression assay at 11 umol/kg administered intraperitoneally (*P<0.05); format: functional; method in brief: as §1
Mus musculus [34] = assay: Behavioral time in mouse isolation-induced aggression assay at 3.5 umol/kg administered perorally; format: functional; method in brief: as §1
Mus musculus [35] = assay: Behavioral time in mouse face to face assay at 11 umol/kg administered perorally; format: functional; method in brief: as §2
Mus musculus [36] = assay: Behavioral time in mouse isolation-induced aggression assay at 0 umol/kg administered perorally; format: functional; method in brief: as §1
Mus musculus [37] = assay: as §4; format: functional; method in brief: as §1; remark: listed apart in the source
Mus musculus [38] = assay: Behavioral time in mouse isolation-induced aggression assay at 35 umol/kg administered perorally (*P<0.05); format: functional; method in brief: as §1
Mus musculus [39] = assay: Behavioral time in mouse isolation-induced aggression assay at 11 umol/kg administered perorally; format: functional; method in brief: as §1
Rattus norvegicus [40] = assay: Effect on the synthesis rate of 5 HTP accumulation at the dose of 9.7 uM/kg in the rat ventral limbic brain region; format: functional, Limbic system; method in brief: as §6
Rattus norvegicus [41] = assay: Effect on the synthesis rate of dopamine (DOPA) accumulation at the dose of 9.7 umol/kg in the rat ventral limbic brain region; format: functional, Limbic system; method in brief: as §6
Rattus norvegicus [42] = assay: Effect on the synthesis rate of dopamine (DOPA) accumulation at 3.4 umol/kg in the rat ventral limbic brain region; format: functional, Limbic system; method in brief: as §6
Rattus norvegicus [43] = assay: Effect on the synthesis rate of 5 HTP accumulation at 3.4 umol/kg in the rat ventral limbic brain region; format: functional, Limbic system; method in brief: as §6
Rattus norvegicus [44] = assay: Effect on the synthesis rate of 5 HTP accumulation at 68 umol/kg in the rat ventral limbic brain region; format: functional, Limbic system; method in brief: as §6
Rattus norvegicus [45] = assay: Effect on the synthesis rate of dopamine (DOPA) accumulation at the dose of 68 umol/kg in the rat ventral limbic brain region; format: functional, Limbic system; method in brief: as §6
Felis catus [46] = assay: Maximum decrease observed following 1 mg/kg dose; format: functional
Mus musculus [47] = assay: Behavioral time in mouse face to face assay at 0 umol/kg administered intraperitoneally; format: functional; method in brief: as §2
Rattus norvegicus [48] = assay: Effect on the synthesis rate of dopamine (DOPA) accumulation at the dose of 10 umol/kg in the rat ventral limbic brain region; format: functional, Limbic system; method in brief: as §6
Rattus norvegicus [49] = assay: Effect on the synthesis rate of 5 HTP accumulation at the dose of 10 umol/kg in the rat ventral limbic brain region; format: functional, Limbic system; method in brief: as §6

Compound: C=CCN[C@@H]1CCc2cccc(OC)c2[C@@H]1C(=O)OC
- Time (Mus musculus [1]): 120 s
- Time (Mus musculus [2]): 0.8 s
- Time (Mus musculus [3]): 1.1 s
- Time (Mus musculus [4]): 56 s
- Time (Mus musculus [5]): 0.7 s
- Time (Mus musculus [6]): 1 s

Compound: CCCN(C)[C@@H]1CCc2cccc(OC)c2[C@@H]1CO
- Time (Mus musculus [7]): 125 s
- Time (Mus musculus [8]): 43 s
- Time (Mus musculus [9]): 2.1 s
- ED50 (Mus musculus [10]): 32 µmol/kg
- Time (Mus musculus [11]): 329 s
- Time (Mus musculus [12]): 6 s
- Time (Mus musculus [13]): 1.7 s
- TMP.decrease (Mus musculus [14]): 9.1 degrees F and 5 degrees F
- Time (Mus musculus [15]): 2 s
- ED50 (Mus musculus [16]): 5.7 µmol/kg
- Time (Mus musculus [17]): 1.7 s
- Time (Mus musculus [18]): 1.1 s
- Time (Mus musculus [19]): 269 s

Compound: C=CC[C@H]1c2c(O)cccc2CC[C@H]1NCCC
- Max decrease (Felis catus [20]): 10
- Max decrease (Felis catus [21]): 55
- ED50 (Felis catus [22]): 0.09 µmol/kg
- Change (Rattus norvegicus [23]): -53%
- BP (Felis catus [24]): 77%
- Time (Mus musculus [25]): 2.8 s
- ED50 (Mus musculus [10]): 61 µmol/kg
- Time (Mus musculus [26]): 3.8 s
- TMP.decrease (Mus musculus [14]): 9.5 degrees F and 6.9 degrees F
- ED50 (Mus musculus [16]): 1.1 µmol/kg
- Change (Rattus norvegicus [27]): 14%
- Time (Mus musculus [28]): 3.9 s
- Time (Mus musculus [29]): 2.9 s

Compound: CCCN[C@@H]1CCc2cccc(O)c2[C@@H]1CCC
- Time (Mus musculus [30]): 97 s
- Time (Mus musculus [31]): 1.1 s
- Time (Mus musculus [32]): 1.1 s
- Time (Mus musculus [33]): 125 s
- Time (Mus musculus [34]): 28 s
- Time (Mus musculus [35]): 1.3 s
- ED50 (Mus musculus [10]): 46 µmol/kg
- Time (Mus musculus [36]): 11 s
- TMP.decrease (Mus musculus [14]): 10.4 degrees F and 7.5 degrees F
- ED50 (Mus musculus [16]): 6.1 µmol/kg
- Time (Mus musculus [18]): 1.1 s
- Time (Mus musculus [37]): 8 s
- Time (Mus musculus [38]): 54 s
- Time (Mus musculus [39]): 146 s

Compound: CCCN[C@@H]1CCc2cccc(OC)c2[C@@H]1CC1CC1
- Change (Rattus norvegicus [40]): -25.8%
- TMP.decrease (Mus musculus [14]): 7.4 degrees F
- ED50 (Mus musculus [16]): 31 µmol/kg
- Change (Rattus norvegicus [41]): 5%

Compound: C=CC[C@@H]1c2c(cccc2OC)CC[C@H]1NCCC (relative stereo)
- Max decrease (Felis catus [20]): 16
- Change (Rattus norvegicus [42]): -4.3%
- ED50 (Felis catus [22]): 1.35 µmol/kg
- Change (Rattus norvegicus [43]): -6.9%
- Change (Rattus norvegicus [44]): -16%
- Change (Rattus norvegicus [45]): 8.1%
- BP (Felis catus [24]): 71%
- ED50 (Mus musculus [10]): 59 µmol/kg
- Max decrease (Felis catus [46]): 66
- TMP.decrease (Mus musculus [14]): 10.2 degrees F and 5.8 degrees F
- ED50 (Mus musculus [16]): 14 µmol/kg
- Time (Mus musculus [47]): 0.4 s

Compound: C=CC[C@@H]1c2cccc(OC)c2CC[C@H]1NCCC (relative stereo)
- Change (Rattus norvegicus [48]): -15%
- Change (Rattus norvegicus [49]): 2.7%
